We go through 16 molecules from PubChem BioAssay.

Broadly, the viability is a read-out of living cells in per cent, often relative to untreated cells. For orientation: inhibition means the change of the read-out against control, counted positive when it falls.

Activity calls are given as the source filed them.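 Rule for the calls, unless noted: active = viability loss from added drug above about 55%, and viability with drug at most 40%, in both replicates (limit read from the data, passing the limit was not always enough); inconclusive = both conditions met in only one replicate; inactive = neither replicate meets both conditions.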

The nature of experiment [1]: reducers of endogenous Her2 protein level, primary screen, SKBR3 breast tumor cells, AlphaScreen, ATP viability (AID 461;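 active = Her2 level under about 52% in both replicate screens, with viability over 70% of control, limit read from the data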;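 for Her2 level: lower value means less Her2 protein in the cells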;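 for viability: percent of carrier control wells set as 100% viability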). As to conditions: 18-24 h, measured here: SKBR3 viability, ATP luminescence, at 10 µM. For orientation: In Alpha technology, singlet oxygen from a donor bead excites a nearby acceptor bead.
For experiment [2], the target named is Receptor tyrosine-protein kinase erbB-2 (Homo sapiens) (UniProt P04626). The experiment is described as above. The following applies: 18-24 h, at 10 µM, stronger effect = lower value.
Experiment [3] in a line: SK-BR-3 cell growth inhibitors, pilot screen, 24 h, human (AID 572;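 active = viability at or below 10% of carrier control in both of two separate runs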;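 note: compound exposure lasted between 18 and 24 h rather than exactly 24 h; 100% = carrier-treated control wells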). The following applies: SK-BR-3 viability, CellTiter-Glo luminescence, at 10 µM, stronger effect = lower value. On the technique in general: Cellular ATP, detected with luciferase, serves as a proxy for viable cell number.
Experiment [4] is described as follows: HUVEC growth inhibition – cell-based, human, primary screen (AID 575;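 active = viability at or below 30% in both replicate assays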;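 note: 100% = median of untreated cell wells with 0.1% DMSO on each plate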). The following applies: HUVEC proliferation, CellTiter-Glo luminescence, 72 h; at 10 µM; stronger effect = lower value. The method, boiled down:
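Material: primary human umbilical vein endothelial cells / Schedule: 72 h exposure, 37 °C, 5% CO2, 30 min RT equilibration / Signal: ATP-based CellTiter-Glo luminescent read / Read-out basis: percent of median DMSO-control luminescence / Control set: 32 DMSO-only cell-control wells (high), 32 MePR drug-control wells (low) per plate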

Experiment [5] in a line: growth inhibitors of H69AR lung tumor, primary screen, human, duplicate replicates (AID 580;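 active = viability at or under a set limit in both replicates, limit being median viability minus 3 SD, cut at about 48% in these data, passing the limit was not always enough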;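 note: 100% = mean luminescence of untreated wells and 0% = no signal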). As to conditions: H69AR lung tumor cells viability, ATP luminescence, 72 h; at 10 µM; stronger effect = lower value.
Experiment [6] is described as follows: reversal of MRP1-mediated doxorubicin resistance, pilot screen, H69AR cells, doxorubicin co-treatment (AID 601). As to conditions: CellTiter-Glo, 72 h, at 10 µM; for differential viability (reversal): stronger effect = higher value.
Experiment [7] can be described thus: 384-well plate pilot, post-Golgi transport modulator project, inhibition of yeast transport mutant growth (AID 636; in the data active = inhibition above about 31%). As to conditions: absorbance 615 nm, about 18 h, stronger effect = higher value.
Experiment [8] can be described thus: growth suppression of yeast trafficking mutant, preliminary HTS, modulators of trafficking downstream of Golgi apparatus project, 1536-format plate, OD 615 nm (AID 637; in the data active = inhibition above about 30%). As to conditions: yeast transport mutant growth, absorbance 615 nm, 18 h; stronger effect = higher value.
Setting [9] is: H69AR cells + 2 uM doxorubicin, measured here: viability with 2 uM doxorubicin, stronger effect = lower value.
Where [10] appears, read: H69AR cells, compound alone cytotoxicity.

Receptor tyrosine-protein kinase erbB-2 (Homo sapiens), sequence (P04626 whole entry, looked up): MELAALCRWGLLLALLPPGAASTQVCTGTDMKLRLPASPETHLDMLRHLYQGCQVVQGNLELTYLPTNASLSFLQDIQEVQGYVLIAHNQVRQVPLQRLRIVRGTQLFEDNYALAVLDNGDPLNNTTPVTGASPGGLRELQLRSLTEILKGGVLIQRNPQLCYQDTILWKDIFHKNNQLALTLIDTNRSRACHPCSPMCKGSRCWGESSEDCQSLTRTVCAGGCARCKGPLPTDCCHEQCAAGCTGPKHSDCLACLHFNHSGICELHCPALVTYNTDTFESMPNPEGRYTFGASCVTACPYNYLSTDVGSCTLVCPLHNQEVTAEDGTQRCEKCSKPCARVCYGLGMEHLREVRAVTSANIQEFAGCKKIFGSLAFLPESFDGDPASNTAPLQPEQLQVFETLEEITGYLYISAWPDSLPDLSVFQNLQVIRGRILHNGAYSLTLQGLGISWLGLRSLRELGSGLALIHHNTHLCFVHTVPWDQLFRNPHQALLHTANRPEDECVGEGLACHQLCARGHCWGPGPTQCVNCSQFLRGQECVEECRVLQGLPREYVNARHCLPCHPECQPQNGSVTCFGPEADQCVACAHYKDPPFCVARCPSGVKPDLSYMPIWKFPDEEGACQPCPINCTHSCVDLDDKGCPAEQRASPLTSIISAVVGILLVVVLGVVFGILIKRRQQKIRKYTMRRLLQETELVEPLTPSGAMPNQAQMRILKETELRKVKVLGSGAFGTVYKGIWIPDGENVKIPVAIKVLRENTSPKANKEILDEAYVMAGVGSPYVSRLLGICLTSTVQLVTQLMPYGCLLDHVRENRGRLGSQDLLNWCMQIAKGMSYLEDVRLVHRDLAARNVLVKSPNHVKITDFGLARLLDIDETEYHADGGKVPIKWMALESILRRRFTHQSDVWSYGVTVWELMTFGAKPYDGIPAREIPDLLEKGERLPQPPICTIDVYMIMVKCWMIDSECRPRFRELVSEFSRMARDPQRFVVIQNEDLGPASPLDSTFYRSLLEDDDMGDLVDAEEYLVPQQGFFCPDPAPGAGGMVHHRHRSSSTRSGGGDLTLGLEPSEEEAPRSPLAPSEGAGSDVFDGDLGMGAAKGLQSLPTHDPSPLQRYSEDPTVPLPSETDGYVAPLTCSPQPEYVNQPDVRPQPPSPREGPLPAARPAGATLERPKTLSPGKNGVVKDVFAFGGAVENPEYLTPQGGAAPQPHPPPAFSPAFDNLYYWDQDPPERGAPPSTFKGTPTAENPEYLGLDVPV

For the molecule `O=c1cc(-c2ccc(Cl)cc2)[nH][nH]1`, the viability is 108% in experiment [1]; 108% (inactive) in experiment [3]; 93.5% (inactive) in experiment [4]; 91.6% (inactive) in experiment [5]; 85.9% in experiment [6] (setting [9]); 91.6% in experiment [6] (setting [10]). The Her2 level in experiment [2] is 84% (inactive). Besides, in experiment [6] (H69AR cells + 2 uM doxorubicin), the differential viability (reversal) was 5.75% (inactive). Also, the inhibition in experiment [7] was -7.84% (inactive); in experiment [8] it was 1% (inactive).

Consider `COCCn1c(SCC(=O)c2ccccc2)nc2c(c1=O)SC(C)C2` (stereo not given), for which the viability in experiment [1] was 108%; in experiment [3], 108% (inactive); in experiment [4] it was 98.9% (inactive); in experiment [5] it was 79.7% (inactive); in experiment [6] (setting [9]), 52.1%; in experiment [6] (setting [10]) it was 79.7%. Further, the Her2 level in experiment [2] was 106% (inactive). The differential viability (reversal) in experiment [6] (H69AR cells + 2 uM doxorubicin) is 27.6% (inactive). Moreover, the inhibition in experiment [7] was -5.2% (inactive); in experiment [8], 3.44% (inactive).

Consider `Cc1cc(NC(=O)CCCN2C(=O)c3cccnc3C2=O)no1`, for which the viability in experiment [1] was 92%; in experiment [3] it was 92% (inactive); in experiment [4], 94.3% (inactive); in experiment [5], 107% (inactive); in experiment [6] (setting [9]), 102%; in experiment [6] (setting [10]), 107%. Also, the Her2 level in experiment [2] is 95.5% (inactive). In addition, the differential viability (reversal) in experiment [6] (H69AR cells + 2 uM doxorubicin) was 5.19% (inactive). Moreover, the inhibition in experiment [7] was -2.84% (inactive); in experiment [8], -1.64% (inactive).

Consider `Cc1[nH]c(=O)[nH]c(=O)c1S(=O)(=O)Nc1ccc(Oc2ccccc2)cc1`, for which the viability in experiment [1] was 96%; in experiment [3] it was 96% (inactive); in experiment [4], 93.6% (inactive); in experiment [5] it was 97.8% (inactive); in experiment [6] (setting [9]), 87.5%; in experiment [6] (setting [10]), 97.8%. Moreover, the Her2 level in experiment [2] was 84.5% (inactive). In addition, the differential viability (reversal) in experiment [6] (H69AR cells + 2 uM doxorubicin) was 10.3% (inactive). Besides, the inhibition was -0.66% (inactive) in experiment [7] and 1.45% (inactive) in experiment [8].

In the case of `Cc1nn(-c2ccccc2)c(C)c1C(=O)OCC(=O)c1c(N)n(CC(C)C)c(=O)n(C)c1=O`, the viability in experiment [1] was 104%; in experiment [3], 104% (inactive); in experiment [4] it was 64.3% (inactive); in experiment [5] it was 77.8% (inactive); in experiment [6] (setting [9]) it was 102%; in experiment [6] (setting [10]), 77.8%. Besides, the Her2 level in experiment [2] is 74% (inactive). Besides, the differential viability (reversal) in experiment [6] (H69AR cells + 2 uM doxorubicin) was -24.7% (inactive). In addition, the inhibition in experiment [7] is -8.4% (inactive); in experiment [8], 4.75% (inactive).

Regarding `Cc1cccn2cc(-c3ccccc3)nc12`, the viability in experiment [1] was 78%; in experiment [3], 78% (inactive); in experiment [4] it was 79.2% (inactive); in experiment [5] it was 91.5% (inactive); in experiment [6] (setting [9]) it was 80.3%; in experiment [6] (setting [10]), 91.5%. In experiment [2], the Her2 level is 77% (inactive). Besides, in experiment [6] (H69AR cells + 2 uM doxorubicin), the differential viability (reversal) was 11.1% (inactive). For the same molecule, the inhibition is -1.45% (inactive) in experiment [7] and 2.55% (inactive) in experiment [8].

Consider `CNC(=O)CSc1nnc(-c2cccc(S(=O)(=O)N3CCOCC3)c2)n1-c1ccc(F)cc1`, for which the viability is 78.5% in experiment [1]; 78.5% (inactive) in experiment [3]; 99.9% (inactive) in experiment [4]; 93.2% (inactive) in experiment [5]; 98.5% in experiment [6] (setting [9]); 93.2% in experiment [6] (setting [10]). Moreover, the Her2 level in experiment [2] was 95% (inactive). For the same molecule, the differential viability (reversal) in experiment [6] (H69AR cells + 2 uM doxorubicin) was -5.28% (inactive). Besides, the inhibition in experiment [7] is 0% (inactive); in experiment [8] it was -2.5% (inactive).

In the case of `COc1ccc(C(CNC(=O)c2cc(C)oc2C)N2CCOCC2)cc1` (stereo not given), the viability was 126% in experiment [1]; 126% (inactive) in experiment [3]; 91.6% (inactive) in experiment [4]; 101% (inactive) in experiment [5]; 110% in experiment [6] (setting [9]); 101% in experiment [6] (setting [10]). Also, in experiment [2], the Her2 level was 96.5% (inactive). The differential viability (reversal) in experiment [6] (H69AR cells + 2 uM doxorubicin) was -9.67% (inactive). Also, the inhibition was -3.64% (inactive) in experiment [7] and -0.32% (inactive) in experiment [8].

As for `O=C(CN1CCOCC1)N1CCN(C(=O)CN2CCOCC2)CC1`, the viability in experiment [1] was 102%; in experiment [3], 102% (inactive); in experiment [4] it was 93.7% (inactive); in experiment [5], 104% (inactive); in experiment [6] (setting [9]), 88.9%; in experiment [6] (setting [10]), 104%. Also, the Her2 level in experiment [2] is 99.5% (inactive). The differential viability (reversal) in experiment [6] (H69AR cells + 2 uM doxorubicin) was 15.6% (inactive). The inhibition in experiment [7] was -3.73% (inactive); in experiment [8] it was 1.97% (inactive).

On to `Cc1ccc(S(=O)(=O)NCCCCC(NC(=O)OC(C)(C)C)C(=O)O)cc1` (stereo not given) (tested in a mixture with another compound), for which the viability in experiment [1] is 91.5%; in experiment [3], 91.5% (inactive); in experiment [4], 125% (inactive); in experiment [5], 104% (inactive); in experiment [6] (setting [9]), 96.8%; in experiment [6] (setting [10]), 104%. Also, the Her2 level in experiment [2] is 92.5% (inactive). In experiment [6] (H69AR cells + 2 uM doxorubicin), the differential viability (reversal) is 7.71% (inactive). Also, the inhibition is -3.68% (inactive) in experiment [7] and 8.52% (inactive) in experiment [8].

For the molecule `CCn1ncc(C2=NOC(C(=O)NCc3ccccc3)C2)c1C` (stereo not given), the viability in experiment [1] is 91%; in experiment [3], 91% (inactive); in experiment [4], 43.2% (inactive); in experiment [5], 27.5% (active); in experiment [6] (setting [9]), 60.4%; in experiment [6] (setting [10]), 27.5%. In addition, the Her2 level in experiment [2] is 82.5% (inactive). Also, the differential viability (reversal) in experiment [6] (H69AR cells + 2 uM doxorubicin) was -33% (inactive). Besides, the inhibition was -6.18% (inactive) in experiment [7] and -1.9% (inactive) in experiment [8].

Regarding `CCCc1cc(C(N)=O)c(NC(=O)c2ccco2)s1`, the viability was 102% in experiment [1]; 102% (inactive) in experiment [3]; 94.2% (inactive) in experiment [4]; 87.3% (inactive) in experiment [5]; 93.3% in experiment [6] (setting [9]); 87.3% in experiment [6] (setting [10]). The Her2 level in experiment [2] was 73.5% (inactive). In experiment [6] (H69AR cells + 2 uM doxorubicin), the differential viability (reversal) was -5.96% (inactive). Besides, the inhibition in experiment [7] was -3.29% (inactive); in experiment [8], 1.15% (inactive).

For `O=C(O)CC1=C(O)C(=O)N(c2ccccc2)C1c1ccccc1` (stereo not given), the viability is 102% in experiment [1]; 102% (inactive) in experiment [3]; 96.9% (inactive) in experiment [4]; 102% (inactive) in experiment [5]; 94.1% in experiment [6] (setting [9]); 102% in experiment [6] (setting [10]). Moreover, in experiment [2], the Her2 level was 107% (inactive). The differential viability (reversal) in experiment [6] (H69AR cells + 2 uM doxorubicin) was 7.7% (inactive). The inhibition in experiment [7] was -1.49% (inactive); in experiment [8], -0.49% (inactive).

Take `Cc1nn(-c2ccccc2)c2sc(C(=O)N3CCOCC3)cc12`: the viability in experiment [1] is 88.5%; in experiment [3] it was 88.5% (inactive); in experiment [4], 71.9% (inactive); in experiment [5], 87.3% (inactive); in experiment [6] (setting [9]) it was 89.6%; in experiment [6] (setting [10]) it was 87.3%. The Her2 level in experiment [2] is 84.5% (inactive). Besides, the differential viability (reversal) in experiment [6] (H69AR cells + 2 uM doxorubicin) was -2.3% (inactive). For the same molecule, the values for the inhibition in experiment [7] and in experiment [8] were -6% (inactive) and -0.48% (inactive), respectively.

As for `C=CCc1cccc2cc(C(=O)NCc3cccnc3)c(=O)oc12`, the viability in experiment [1] is 97.5%; in experiment [3], 97.5% (inactive); in experiment [4], 95% (inactive); in experiment [5], 95% (inactive); in experiment [6] (setting [9]), 90.1%; in experiment [6] (setting [10]) it was 95%. Moreover, the Her2 level in experiment [2] is 112% (inactive). Besides, the differential viability (reversal) in experiment [6] (H69AR cells + 2 uM doxorubicin) is 4.88% (inactive). In addition, the inhibition in experiment [7] was -0.52% (inactive); in experiment [8] it was -9.33% (inactive).

For the molecule `O=C(NCC1COCCO1)C1CCN(S(=O)(=O)c2ccccc2)CC1` (stereo not given), the viability is 90% in experiment [1]; 90% (inactive) in experiment [3]; 106% (inactive) in experiment [4]; 109% (inactive) in experiment [5]; 99.2% in experiment [6] (setting [9]); 109% in experiment [6] (setting [10]). In experiment [2], the Her2 level was 119% (inactive). Besides, the differential viability (reversal) in experiment [6] (H69AR cells + 2 uM doxorubicin) is 10.3% (inactive). The values for the inhibition in experiment [7] and in experiment [8] were 1.2% (inactive) and -7.26% (inactive), respectively.
